# In article PMC7578760 (iScience, 2020):
# Tested on: CIC
# Assay: Nuclear/cytoplasmic distribution of CIC
# Format: cell-based, human
# Conditions: 293T and MCF7; FGF 10 ng/mL or EGF 75 ng/mL, time course
# Procedure, shortened: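 293T and MCF7 cells grown in high-glucose DMEM with 10% FBS and penicillin-streptomycin. Endogenous CIC: cells exposed to 10 ng/mL FGF or 75 ng/mL EGF for indicated times. Exogenous CIC: cells transfected with HA-CIC plasmid for 48 h, then FGF 10 ng/mL for 0, 1, 2 h. Cells separated into nuclear and cytoplasmic fractions; CIC in each fraction detected by western blot.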
molecule,measurement,value
"EGF: mitogen, 75 ng/mL (protein, UniProt P01133 23-1207, looked up, Pro-epidermal growth factor) Pro-epidermal growth factor: PQHWSCPEGTLAGNGNSTCVGPAPFLIFSHGNSIFRIDTEGTNYEQLVVDAGVSVIMDFHYNEKRIYWVDLERQLLQRVFLNGSRQERVCNIEKNVSGMAINWINEEVIWSNQQEGIITVTDMKGNNSHILLSALKYPANVAVDPVERFIFWSSEVAGSLYRADLDGVGVKALLETSEKITAVSLDVLDKRLFWIQYNREGSNSLICSCDYDGGSVHISKHPTQHNLFAMSLFGDRIFYSTWKMKTIWIANKHTGKDMVRINLHSSFVPLGELKVVHPLAQPKAEDDTWEPEQKLCKLRKGNCSSTVCGQDLQSHLCMCAEGYALSRDRKYCEDVNECAFWNHGCTLGCKNTPGSYYCTCPVGFVLLPDGKRCHQLVSCPRNVSECSHDCVLTSEGPLCFCPEGSVLERDGKTCSGCSSPDNGGCSQLCVPLSPVSWECDCFPGYDLQLDEKSCAASGPQPFLLFANSQDIRHMHFDGTDYGTLLSQQMGMVYALDHDPVENKIYFAHTALKWIERANMDGSQRERLIEEGVDVPEGLAVDWIGRRFYWTDRGKSLIGRSDLNGKRSKIITKENISQPRGIAVHPMAKRLFWTDTGINPRIESSSLQGLGRLVIASSDLIWPSGITIDFLTDKLYWCDAKQSVIEMANLDGSKRRRLTQNDVGHPFAVAVFEDYVWFSDWAMPSVMRVNKRTGKDRVRLQGSMLKPSSLVVVHPLAKPGADPCLYQNGGCEHICKKRLGTAWCSCREGFMKASDGKTCLALDGHQLLAGGEVDLKNQVTPLDILSKTRVSEDNITESQHMLVAEIMVSDQDDCAPVGCSMYARCISEGEDATCQCLKGFAGDGKLCSDIDECEMGVPVCPPASSKCINTEGGYVCRCSEGYQGDGIHCLDIDECQLGEHSCGENASCTNTEGGYTCMCAGRLSEPGLICPDSTPPPHLREDDHHYSVRNSDSECPLSHDGYCLHDGVCMYIEALDKYACNCVVGYIGERCQYRDLKWWELRHAGHGQQQKVIVVAVCVVVLVMLLLLSLWGAHYYRTQKLLSKNPKNPYEESSRDVRSRRPADTEDGMSSCPQPWFVVIKEHQDLKNGGQPVAGEDGQAADGSMQPTSWRQEPQLCGMGTEQGCWIPVSSDKGSCPQVMERSFHMPSYGTQTLEGGVEKPHSLLSANPLWQQRALDPPHQMELTQ",cytosolic fraction of CIC,time-dependent increase in the cytosolic fraction of CIC
same,nuclear fraction of CIC,concomitant drop of the nuclear fraction
